From ChEMBL document CHEMBL1154837, “Identification of antibacterial and antifungal pharmacophore sites for potent bacteria and fungi inhibition: indolenyl sulfonamide derivatives” (Eur J Med Chem, 2010)
≈ marks a conversion by molar mass, not a printed value.

Columns and labels:
Escherichia coli [1] = test: Antimicrobial activity against Escherichia coli at 1 mg/ml by agar-well diffusion method; type: functional; conditions: read-out: IZ
Method in brief: (§1)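 Agar-well diffusion on nutrient agar. The surface was swabbed with 2–8 h old inocula of about 10^4–10^6 CFU/mL. Wells were 6 mm across and at least 24 mm apart. Each well received sample at 1 mg/mL in DMSO. DMSO served as negative control and imipenem as positive control. Plates were incubated at 37 °C for 24 h, and the diameter of the complete-inhibition zone was measured in mm.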

Shigella flexneri [2] = test: Antimicrobial activity against Shigella flexneri at 1 mg/ml by agar-well diffusion method; type: functional; conditions: read-out: IZ; method in brief: as §1
Pseudomonas aeruginosa = test: Antimicrobial activity against Pseudomonas aeruginosa at 1 mg/ml by agar-well diffusion method; type: functional; conditions: read-out: IZ; method in brief: as §1
Salmonella enterica [3] = test: Antimicrobial activity against Salmonella typhi at 1 mg/ml by agar-well diffusion method; type: functional, Salmonella enterica subsp. enterica serovar Typhi; conditions: read-out: IZ
Method in brief: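 Agar-well diffusion on nutrient agar. Plates were swabbed with 2–8 h old inoculum at about 10^4–10^6 CFU/mL, and 6 mm wells were cut at least 24 mm apart. Test sample 1 mg/mL in DMSO. DMSO served as negative control and imipenem as positive control. Plates were incubated at 37 °C for 24 h, and the diameter of complete-inhibition zones was measured (mm).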

Staphylococcus aureus = test: Antimicrobial activity against Staphylococcus aureus at 1 mg/ml by agar-well diffusion method; type: functional; conditions: read-out: IZ; method in brief: as §1
Bacillus subtilis [4] = test: Antimicrobial activity against Bacillus subtilis at 1 mg/ml by agar-well diffusion method; type: functional; conditions: read-out: IZ; method in brief: as §1
Candida albicans [5] = test: Antimicrobial activity against Candida albicans at 200 ug/ml after 7 days; type: functional; conditions: 168 h
Method in brief: (§2)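 Sabouraud dextrose agar was seeded with fungal spore suspension at 10^5 cfu/mL and poured into Petri plates. Discs soaked with compound at 200 µg/mL in DMSO were placed on the agar surface. Plates were incubated at 32 °C for seven days. Results were recorded as % inhibition, with miconazole and amphotericin B as reference drugs.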

Aspergillus flavus = test: Antimicrobial activity against Aspergillus flavus at 200 ug/ml after 7 days; type: functional; conditions: 168 h; method in brief: as §2
Fusarium solani [6] = test: Antimicrobial activity against Fusarium solani at 200 ug/ml after 7 days; type: functional; conditions: 168 h; method in brief: as §2
Nakaseomyces glabratus [7] = test: Antimicrobial activity against Candida glabrata at 200 ug/ml after 7 days; type: functional; conditions: 168 h; method in brief: as §2
Shigella flexneri [8] = test: Antimicrobial activity against Shigella flexneri after 24 hrs by disk diffusion assay; type: functional
Method in brief: (§3)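 MIC by disc diffusion, using discs prepared with 10, 25, 50 and 100 µg/mL of compound.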

Salmonella enterica [9] = test: Antimicrobial activity against Salmonella typhi after 24 hrs by disk diffusion assay; type: functional, Salmonella enterica subsp. enterica serovar Typhi
Bacillus subtilis [10] = test: Antimicrobial activity against Bacillus subtilis after 24 hrs by disk diffusion assay; type: functional; method in brief: as §3
Escherichia coli [11] = test: Antimicrobial activity against Escherichia coli after 24 hrs by disk diffusion assay; type: functional; method in brief: as §3
Trichophyton longifusum = test: Antimicrobial activity against Trichophyton longifusum after 7 days; type: functional
Candida albicans [12] = test: Antimicrobial activity against Candida albicans after 7 days; type: functional
Microsporum canis = test: Antimicrobial activity against Microsporum canis after 7 days; type: functional
Fusarium solani [13] = test: Antimicrobial activity against Fusarium solani after 7 days; type: functional
Nakaseomyces glabratus [14] = test: Antimicrobial activity against Candida glabrata after 7 days; type: functional

| SMILES | zone of inhibition at 1000 µg/mL (Escherichia coli [1]) | zone of inhibition at 1000 µg/mL (Shigella flexneri [2]) | zone of inhibition at 1000 µg/mL (Pseudomonas aeruginosa) | zone of inhibition at 1000 µg/mL (Salmonella enterica [3]) | zone of inhibition at 1000 µg/mL (Staphylococcus aureus) | zone of inhibition at 1000 µg/mL (Bacillus subtilis [4]) | growth inhibition at 200 µg/mL (Candida albicans [5]) | growth inhibition at 200 µg/mL (Aspergillus flavus) | growth inhibition at 200 µg/mL (Fusarium solani [6]) | growth inhibition at 200 µg/mL (Nakaseomyces glabratus [7]) | MIC (Shigella flexneri [8]) | MIC (Salmonella enterica [9]) | MIC (Bacillus subtilis [10]) | MIC (Escherichia coli [11]) | MIC (Trichophyton longifusum) | MIC (Candida albicans [12]) | MIC (Microsporum canis) | MIC (Fusarium solani [13]) | MIC (Nakaseomyces glabratus [14]) |
| --- | --- | --- | --- | --- | --- | --- | --- | --- | --- | --- | --- | --- | --- | --- | --- | --- | --- | --- | --- |
| NS(=O)(=O)c1ccc(/N=C/c2c[nH]c3ccccc23)cc1 | 21 mm | 18 mm | 19 mm | 20 mm | 18 mm | 20 mm | 40% | 55% | 43% | 25% | – | – | – | – | – | – | – | – | – |
| N=C(N)NS(=O)(=O)c1ccc(/N=C/c2c[nH]c3ccccc23)cc1 | 23 mm | 22 mm | 18 mm | 23 mm | 22 mm | 23 mm | 35% | 30% | 35% | 55% | 146 µM (≈ 50 µg/mL) | 293 µM (≈ 100 µg/mL) | 146 µM (≈ 50 µg/mL) | – | – | – | – | – | – |
| O=S(=O)(Nc1nccs1)c1ccc(/N=C/c2c[nH]c3ccccc23)cc1 | 24 mm | 23 mm | 20 mm | 23 mm | 23 mm | 24 mm | 40% | 30% | 80% | 60% | 131 µM (≈ 50 µg/mL) | 262 µM (≈ 100 µg/mL) | – | 262 µM (≈ 100 µg/mL) | – | – | – | – | – |
| Cc1cc(NS(=O)(=O)c2ccc(/N=C/c3c[nH]c4ccccc34)cc2)no1 | 22 mm | 20 mm | 17 mm | 19 mm | 19 mm | 23 mm | 25% | 45% | 45% | 40% | – | – | 263 µM (≈ 100 µg/mL) | – | – | – | – | – | – |
| Cc1noc(NS(=O)(=O)c2ccc(/N=C/c3c[nH]c4ccccc34)cc2)c1C | 23 mm | 19 mm | 19 mm | 20 mm | 20 mm | 17 mm | 45% | 55% | 65% | 55% | – | – | – | – | – | – | – | – | – |
| O=S(=O)(Nc1ncccn1)c1ccc(/N=C/c2c[nH]c3ccccc23)cc1 | 19 mm | 18 mm | 20 mm | 17 mm | 19 mm | 19 mm | 35% | 25% | 70% | 20% | – | – | – | – | – | – | – | – | – |
| Cc1cc(C)nc(NS(=O)(=O)c2ccc(/N=C/c3c[nH]c4ccccc34)cc2)n1 | 24 mm | 19 mm | 20 mm | 22 mm | 23 mm | 18 mm | 60% | 55% | 75% | 28% | – | 247 µM (≈ 100 µg/mL) | – | 123 µM (≈ 50 µg/mL) | – | – | – | – | – |
| C[C@@H](O)[C@H]1C(=O)N2C(C(=O)O)=C(SCCNC=N)C[C@H]12 [IMIPENEM ANHYDROUS] | 30 mm | 27 mm | 26 mm | 27 mm | 30 mm | 28 mm | – | – | – | – | – | – | – | – | – | – | – | – | – |
| Clc1ccc(COC(Cn2ccnc2)c2ccc(Cl)cc2Cl)c(Cl)c1 (stereo not given) [MICONAZOLE] | – | – | – | – | – | – | – | – | – | – | – | – | – | – | 168 µM (≈ 70 µg/mL) | 266 µM (≈ 111 µg/mL) | 236 µM (≈ 98.4 µg/mL) | 176 µM (≈ 73.3 µg/mL) | 266 µM (≈ 111 µg/mL) |
